Bioassay records from PubChem.
KLF5 inhibitor = KLF5 expression inhibitors, primary screen, DLD-1 cells, luminescence. DLD-1 KLF5 promoter-luciferase reporter. inhibition, % at 5 µM. 290,000 compounds, 0.23% hits;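 active = inhibition above a per-plate limit of that plate's mean compound inhibition plus 3 SD, cut at about 60% in these data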;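 also: 0% = DMSO wells and 100% = LY294002 at 200 µM; higher means less KLF5 promoter-driven luciferase light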
Ba/F3 V617F tox = reduced viability of JAK2V617F-dependent Ba/F3 cells, primary screen, JAK2V617F inhibitor project, cell-based, Ba/F3 EpoR-JAK2V617F, luminescence; ATP luminescence; inhibition, % at 5.6 µM; 220,000 compounds, 1.1% hits; AID 1446, 2008;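 active = inhibition above the campaign mean plus 3 SD over all tested compounds, cut at about 24% in these data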;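 also: cytokine-independent growth of Ba/F3 cells driven by EpoR plus mutant JAK2; 0% = DMSO-treated cells and 100% = JAK inhibitor I control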
MT stabilize HCS = microtubule stabilizers in HeLa cells, primary screen, imaging, high-content imaging | HeLa tubulin immunostaining HCS, 24 h; share of cells brighter than vehicle mean+2SD | % tubulin-high responders, % at 10 µM | 200,000 compounds, 0.83% hits | AID 2205, 2009;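 active = plate Z-score above 3 for both tubulin-high and condensed-nucleus cell shares, with cell loss under 80%, at 10 µM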;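 also: anti alpha tubulin signal scored within the nucleus-defined area of each cell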
IEC-6 tox = cytotoxicity in IEC-6 intestinal epithelial cells, primary screen, cytotoxicity control for KLF5 inhibitor project, cell-based, luminescence; 290,000 compounds, 0.78% hits; AID 1825, 2009; inhibition, % at 5 µM; IEC-6 cytotoxicity, luminescence viability; in the data active = inhibition above about 22%;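 also: 0% = plate median of test compound wells and 100% = cytotoxic reference compound wells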
b-catenin transl = modulators of beta-catenin nuclear translocation, primary screen, imaging, HeLa cells, immunofluorescence, high-content; 190,000 compounds, 0.3% hits; nuclear translocation activity, % at 5 µM;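 active = nuclear translocation activity above 50% at 5 µM, with a well cell count of 50 or more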;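 also: per-cell ratio of nuclear to cytoplasmic median beta-catenin stain intensity; plate controls were DMSO negative control for no effect and GSK-3 inhibitor IX positive control for full effect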
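System: Human HeLa cells, endogenous beta-catenin | Compound dosing: 5 µM primary, 0.02–20 µM confirmation | Timing: 24 h compound exposure at 37°C, 5% CO2 | Measured by: Fluorescence imaging of beta-catenin antibody stain plus DAPI | Read-out basis: % activation of per-cell nuclear versus cytoplasmic median beta-catenin signal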
BaF3 parental = parental Ba/F3 cell viability inhibition, counter-screen for JAK2V617F inhibitor project, murine pro-B, CellTiter-Glo luminescence; CellTiter-Glo ATP luminescence; 220,000 compounds, 1.1% hits; inhibition, % at 5.6 µM;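 active = inhibition above a per-campaign cutoff, the mean inhibition of all tested compounds plus 3 SD, cut at about 27% in these data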;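 also: 0% = DMSO wells and 100% = JAK Inhibitor I control wells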
The depositor's hits bear a star; / = not tested or not shown. The list is not random: actives were taken first. Their share in the collection is about 2.1%.

SMILES	KLF5 inhibitor	Ba/F3 V617F tox	MT stabilize HCS	IEC-6 tox	b-catenin transl	BaF3 parental
CN(c1ccccc1)S(=O)(=O)c1ccc(Cl)c(C(=O)Nc2nc3ccccc3[nH]2)c1	-14.1	-1.9	3.8	0.4	1.6	3.8
N#CCCN1CCN(C(=S)c2ccc(-c3ccc(Cl)cc3)o2)CC1	-35.1	-2.4	3.0	-5.4	5.0	93.1*
O=C(N/N=C/c1ccccn1)c1cccc(S(=O)(=O)N2CCCC2)c1	-7.4	-2.2	/	-0.8	1.0	-6.9
Cc1noc(C)c1S(=O)(=O)N1CCC(C(=O)Nc2ccccn2)CC1	-16.4	1.9	1.8	2.2	0.7	39.6*
COc1ccc(-n2cnnc2SCC(=O)Nc2cccc(S(=O)(=O)N3CCCCC3)c2)cc1	-29.5	-5.2	2.8	1.4	-0.3	4.6
Cc1ccc(NS(=O)(=O)c2c(C(=O)N3CCCCCC3)c(C)n(C)c2C)cc1C	2.1	/	/	-1.4	/	/
O=c1[nH]c2cc3c(cc2cc1CN(Cc1ccco1)C(=S)NCC1CCCO1)OCCO3 (configuration not stated)	-23.6	-0.4	22.1*	-2.3	18.4	5.3
COc1ccc(C2=NN(C(=O)CN3CCOCC3)C(c3nc4ccccc4[nH]3)C2)cc1 (configuration not stated)	-13.8	-3.8	5.8	6.5	-1.8	-2.1
C/C(=N\NC(=O)CCC(=O)O)c1c(-c2ccccc2)c2cc(Br)ccc2[nH]c1=O	-3.5	-3.9	/	2.6	-1.2	-0.2
CCOc1ccccc1CN(Cc1ccco1)S(=O)(=O)c1ccc(-n2cnnn2)c(OC)c1	-15.1	7.0	40.9*	4.7	-0.7	8.2
CC[n+]1c(/C=C2/C=C(C)CC(C)(C)C2)sc2ccc(OC)cc21	-26.2	63.9*	1.5	-8.3	2.4	59.3*
O=C(c1cc2c(=O)n3ccccc3nc2s1)N1CCN(c2cccc(Cl)c2)CC1	-12.7	/	/	6.1	/	/
O=C(CCl)c1ccc2[nH]c(=O)oc2c1	-2.7	-2.2	/	-2.5	-0.6	-3.3
O=C(Nc1nnc(SCc2ccc(F)cc2)s1)c1ccccn1	3.8	2.6	2.5	77.6*	0.3	14.2
O=C(Nc1ccc(N2CCCC2)cc1)c1cccc(F)c1	-94.8	2.4	43.0*	7.4	/	7.2
O=C(Nc1ccccc1O)c1nc(Cl)ccc1Cl	-1.3	-2.6	2.6	-1.0	-1.7	10.4
CC(C)C(=O)NC(=S)Nc1ccc(S(=O)(=O)N(C)Cc2ccccc2)cc1	-5.7	2.4	42.2*	-2.9	1.6	9.2
CCOC(=O)c1c(NC(=O)c2ccc(S(=O)(=O)N3CCOCC3)cc2)sc2c1CCN(C)C2	-14.1	-3.5	5.0	2.0	-1.4	32.9*
CCn1c(SCc2ccccc2)nnc1-c1cccs1	-11.0	40.8*	1.7	-10.8	2.6	41.8*
COc1ccc(CNC(=O)CC2(CC(=O)O)CCCCC2)cc1	-33.4	/	/	2.8	/	/
CCCCCc1nc2c(c3c1CCCC3)CCCC2	-40.2	-3.6	/	-2.0	-0.6	0.9
COc1ccccc1NC(=O)NC1CCCCCCC1	-14.2	/	/	-1.4	/	/
COc1ccccc1/C=C/C1(C(=O)NC2CCCC2)CC(=O)N1c1ccc(F)cc1 (configuration not stated)	-13.0	3.7	19.5*	1.3	-0.1	0.2
CC1CCC(C(C)C)C(OC(=O)COC(=O)c2cccn2C)C1 (configuration not stated)	-13.7	-1.3	5.4	-1.8	-6.2	2.7
COc1cc(/C=C2\CCC/C(=C\c3ccc(O)c(OC)c3)C2=O)ccc1O	-25.2	/	/	8.3	/	/
SMILES	KLF5 inhibitor	Ba/F3 V617F tox	MT stabilize HCS	IEC-6 tox	b-catenin transl	BaF3 parental
CCOC(=O)N1CCN(c2c(NCc3ccc(Cl)cc3)c(=O)c2=O)CC1	40.2	35.0*	7.4	19.2	/	69.1*
O=S(=O)(Nc1ccc(OC(F)F)cc1)c1ccc(-c2ccon2)s1	-32.8	/	/	-2.0	/	/
C=CCN1C(=Nc2cccnc2)SCC1(O)c1ccc(C)cc1 (configuration not stated)	-60.2	10.5	5.2	-0.5	2.8	33.4*
CCOC(=O)C1CCCN(Cc2cc(=O)oc3cc(C)c(C)cc23)C1 (configuration not stated)	-14.8	2.2	1.7	-0.6	-2.6	82.2*
Clc1ccc(-c2c[n+](Cc3ccc(Cl)c(Cl)c3)c3n2CCC3)cc1	-0.2	25.5*	4.9	-0.3	-3.1	39.5*
CC1CCC(C(C)C)C(OC(=O)C[n+]2cc(-c3ccc(Cl)cc3)n3c2CCCCC3)C1 (configuration not stated)	21.2	100.7*	5.8	5.2	-0.9	73.0*
COC(=O)c1[nH]c(C)c(/C(O)=C2\C(=O)C(=O)N(CCN3CCOCC3)C2c2cccs2)c1C (configuration not stated)	/	/	/	/	0.1	/
CCN(CC)S(=O)(=O)c1ccc(C(=O)OCCN2C(=O)c3cccc4c(N5CCOCC5)ccc(c34)C2=O)cc1	-14.9	-0.2	3.5	6.8	-1.4	4.1
CCOC(=O)COc1ccc(C(=O)NC2CCCCC2)cc1	-10.0	-2.1	1.6	2.6	/	4.2
CCn1c2ccccc2c2cc(NC(=O)c3cc(C)on3)ccc21	-33.9	-1.1	20.5*	4.2	-0.7	1.6
O=C(Nc1nc(-c2ccccc2)cs1)Nc1ccc(F)cc1F	-33.2	-1.0	5.8	-0.7	0.0	3.8
O=c1c2cc([N+](=O)[O-])ccc2nc(CN2CCN(c3ccccn3)CC2)n1-c1ccccc1F	-24.0	-1.1	3.2	-3.7	1.4	6.4
O=C(O)c1ccccc1N=Cc1c(O)n(-c2nccs2)c(=O)c2ccccc12	-14.7	17.0	/	3.3	0.4	2.1
COc1ccc(OC)c(-n2nnnc2SCC(=O)N2CCN(C(=O)c3ccco3)CC2)c1	-24.7	0.8	0.9	0.2	4.7	41.2*
CCOC(=O)CSC1=C(C#N)C(c2ccc3c(c2)OCO3)CC(=O)N1 (configuration not stated)	-4.2	1.9	49.4*	0.7	-0.9	3.2
CCOC(=O)c1ccccc1-c1csc(N)n1	-5.4	5.3	3.4	6.5	-4.5	53.1*
CCN(c1ccccc1)S(=O)(=O)c1ccc(OC)c(NC(=O)CNC)c1	-24.2	7.6	7.5	4.9	2.4	29.6*
N#CC1=C2SCN(c3ccccc3)CN2C(=O)CC1c1cccs1 (configuration not stated)	-0.2	-0.3	5.9	2.1	-0.4	1.3
CC[n+]1c(/C=C/Nc2ccccc2)oc2ccc(OC)cc21	-11.3	11.5	2.8	-2.4	0.6	19.7
COc1ccc(NC(=O)C2CCN(S(=O)(=O)c3ccc(N4CCCC4=O)cc3)CC2)c(OC)c1	-16.8	/	/	2.7	/	/
N#Cc1c(-c2ccc(Cl)cc2)c2c([nH]c1=O)-c1ccccc1OC2	4.8	11.9	/	-1.8	3.2	51.1*
COc1ccc(C(=O)N=C2SC3CS(=O)(=O)CC3N2Cc2ccc(F)cc2)cc1 (configuration not stated)	-4.1	/	/	0.3	/	/
CCOc1ccccc1NC(=O)C(Sc1ccccc1)c1ccccc1 (configuration not stated)	-8.7	0.8	2.7	0.6	0.2	0.2
CC(Oc1ccccc1)C(=O)Nc1ccc(C(N)=O)cc1 (configuration not stated)	6.1	-2.3	1.3	4.4	/	0.3
O=C(Nc1cccc(NC(=O)c2ccc(-c3ccc(Br)cc3)o2)c1)c1ccccc1	-16.7	-0.5	17.6*	1.8	-4.0	1.6
